Measurements published in the M2OR odorant receptor database.
Where a chain is given by its changes, count along the chain named.

Assays:
Conditions in all cases: stereoisomer not certain
UniProt Q7TR71 = molecular target: T1, UniProt Q7TR71
T1 sequence (whole entry): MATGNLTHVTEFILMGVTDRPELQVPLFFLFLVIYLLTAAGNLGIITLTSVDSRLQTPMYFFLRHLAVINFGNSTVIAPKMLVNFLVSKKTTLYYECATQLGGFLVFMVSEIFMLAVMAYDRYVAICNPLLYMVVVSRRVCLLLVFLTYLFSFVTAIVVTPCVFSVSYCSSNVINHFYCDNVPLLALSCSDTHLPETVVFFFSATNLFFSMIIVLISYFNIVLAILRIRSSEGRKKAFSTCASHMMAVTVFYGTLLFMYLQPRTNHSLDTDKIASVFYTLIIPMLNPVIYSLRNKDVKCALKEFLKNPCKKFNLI
How it was run: (§1)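 Assay methods differ from source to source, frequently being transient luciferase assays in mammalian cell lines. For each receptor–molecule pair, the label responsive (active) applies when the original authors judged the measured signal statistically different from baseline, and non-responsive (inactive) applies otherwise.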

UniProt Q7TR79 = molecular target: T2, UniProt Q7TR79
T2 sequence (whole entry): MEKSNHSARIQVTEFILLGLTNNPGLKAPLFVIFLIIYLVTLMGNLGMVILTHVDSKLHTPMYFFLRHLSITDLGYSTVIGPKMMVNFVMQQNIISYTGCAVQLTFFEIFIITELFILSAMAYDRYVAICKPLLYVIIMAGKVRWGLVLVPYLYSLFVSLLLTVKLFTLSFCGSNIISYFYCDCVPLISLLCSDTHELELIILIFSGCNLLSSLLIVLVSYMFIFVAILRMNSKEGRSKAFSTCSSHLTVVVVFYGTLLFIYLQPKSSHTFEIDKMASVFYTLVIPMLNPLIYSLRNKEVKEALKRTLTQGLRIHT
How it was run: as §1

UniProt Q7TRA3 = molecular target: T3, UniProt Q7TRA3
T3 sequence (whole entry): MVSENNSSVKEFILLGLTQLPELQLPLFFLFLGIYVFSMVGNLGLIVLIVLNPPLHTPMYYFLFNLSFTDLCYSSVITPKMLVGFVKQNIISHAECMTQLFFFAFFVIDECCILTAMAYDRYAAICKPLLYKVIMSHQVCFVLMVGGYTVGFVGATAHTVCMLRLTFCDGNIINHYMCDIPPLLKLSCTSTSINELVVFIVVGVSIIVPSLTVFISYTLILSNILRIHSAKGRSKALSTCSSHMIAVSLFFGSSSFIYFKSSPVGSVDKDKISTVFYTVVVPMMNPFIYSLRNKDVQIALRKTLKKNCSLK
How it was run: as §1

UniProt Q7TRE4 = molecular target: T4, UniProt Q7TRE4
T4 sequence (whole entry): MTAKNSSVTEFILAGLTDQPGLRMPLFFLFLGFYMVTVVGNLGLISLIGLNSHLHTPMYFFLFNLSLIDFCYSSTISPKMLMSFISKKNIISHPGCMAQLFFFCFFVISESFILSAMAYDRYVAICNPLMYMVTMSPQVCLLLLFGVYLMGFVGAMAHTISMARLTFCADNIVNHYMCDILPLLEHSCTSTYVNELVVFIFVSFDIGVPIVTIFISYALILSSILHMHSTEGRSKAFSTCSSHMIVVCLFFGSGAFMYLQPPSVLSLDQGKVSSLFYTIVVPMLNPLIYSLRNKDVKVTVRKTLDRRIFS
How it was run: as §1

UniProt Q7TRW1 = molecular target: T5, UniProt Q7TRW1
T5 sequence (whole entry): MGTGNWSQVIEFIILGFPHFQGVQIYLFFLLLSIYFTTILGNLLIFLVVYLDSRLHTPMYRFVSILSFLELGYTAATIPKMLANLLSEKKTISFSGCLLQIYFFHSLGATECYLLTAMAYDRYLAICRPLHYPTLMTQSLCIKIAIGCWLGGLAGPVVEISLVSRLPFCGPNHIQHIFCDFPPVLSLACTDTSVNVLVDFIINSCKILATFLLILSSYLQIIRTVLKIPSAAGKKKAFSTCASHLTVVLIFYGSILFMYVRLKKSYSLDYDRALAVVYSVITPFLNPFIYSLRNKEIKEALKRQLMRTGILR
How it was run: as §1

UniProt Q7TRX0 = molecular target: T6, UniProt Q7TRX0
T6 sequence (whole entry): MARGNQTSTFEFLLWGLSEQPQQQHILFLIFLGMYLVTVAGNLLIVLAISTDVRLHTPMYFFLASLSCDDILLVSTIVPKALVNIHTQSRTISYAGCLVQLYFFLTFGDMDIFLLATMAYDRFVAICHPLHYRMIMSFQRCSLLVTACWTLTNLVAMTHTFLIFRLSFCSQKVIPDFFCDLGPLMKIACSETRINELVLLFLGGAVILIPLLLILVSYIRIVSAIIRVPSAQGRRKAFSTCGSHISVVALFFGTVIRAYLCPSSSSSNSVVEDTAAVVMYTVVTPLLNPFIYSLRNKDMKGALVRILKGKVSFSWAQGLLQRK
How it was run: as §1

UniProt Q8VEU7 = molecular target: T7, UniProt Q8VEU7
T7 sequence (whole entry): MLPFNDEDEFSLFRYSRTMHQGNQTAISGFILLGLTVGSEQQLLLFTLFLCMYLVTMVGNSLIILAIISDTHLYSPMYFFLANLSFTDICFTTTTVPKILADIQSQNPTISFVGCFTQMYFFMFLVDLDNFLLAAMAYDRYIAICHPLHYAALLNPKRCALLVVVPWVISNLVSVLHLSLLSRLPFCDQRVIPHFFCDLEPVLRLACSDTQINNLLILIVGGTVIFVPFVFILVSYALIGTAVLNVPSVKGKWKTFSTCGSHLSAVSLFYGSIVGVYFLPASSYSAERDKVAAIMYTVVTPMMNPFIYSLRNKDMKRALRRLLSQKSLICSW
How it was run: as §1

UniProt Q8VF05 = molecular target: T8, UniProt Q8VF05
T8 sequence (whole entry): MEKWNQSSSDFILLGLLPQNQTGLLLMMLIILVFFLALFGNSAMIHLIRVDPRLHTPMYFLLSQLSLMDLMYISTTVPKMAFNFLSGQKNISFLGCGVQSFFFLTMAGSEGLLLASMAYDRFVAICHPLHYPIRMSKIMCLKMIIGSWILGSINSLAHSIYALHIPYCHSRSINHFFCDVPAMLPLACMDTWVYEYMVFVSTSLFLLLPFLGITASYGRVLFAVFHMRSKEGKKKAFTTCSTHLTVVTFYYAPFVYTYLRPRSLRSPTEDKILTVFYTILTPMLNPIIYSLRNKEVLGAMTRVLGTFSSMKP
How it was run: as §1

UniProt Q7TR75 = molecular target: UniProt Q7TR75
Chain of UniProt Q7TR75 (Q7TR75 as listed by the source): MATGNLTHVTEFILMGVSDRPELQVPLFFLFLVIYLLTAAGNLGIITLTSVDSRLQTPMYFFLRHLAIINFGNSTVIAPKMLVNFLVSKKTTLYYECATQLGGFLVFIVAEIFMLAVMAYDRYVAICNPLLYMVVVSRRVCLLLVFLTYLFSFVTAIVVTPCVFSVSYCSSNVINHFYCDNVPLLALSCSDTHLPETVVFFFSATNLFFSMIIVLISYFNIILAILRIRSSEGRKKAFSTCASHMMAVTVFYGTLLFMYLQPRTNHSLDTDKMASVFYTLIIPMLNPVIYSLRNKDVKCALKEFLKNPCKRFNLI
How it was run: as §1

UniProt Q7TRA1 = molecular target: T9, UniProt Q7TRA1
T9 sequence (whole entry): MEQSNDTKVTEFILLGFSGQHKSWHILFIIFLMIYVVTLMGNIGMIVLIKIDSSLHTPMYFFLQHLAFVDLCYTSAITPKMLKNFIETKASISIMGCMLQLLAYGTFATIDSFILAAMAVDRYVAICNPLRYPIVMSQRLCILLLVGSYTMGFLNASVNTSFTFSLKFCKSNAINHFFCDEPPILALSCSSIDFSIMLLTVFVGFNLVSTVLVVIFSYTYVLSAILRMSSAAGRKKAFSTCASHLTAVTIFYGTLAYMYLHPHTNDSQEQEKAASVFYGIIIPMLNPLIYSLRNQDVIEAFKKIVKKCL
How it was run: as §1

UniProt Q7TRA2 = molecular target: T10, UniProt Q7TRA2
T10 sequence (whole entry): T9 sequence (whole entry) with S18A, I86T, I94F, M95I, S112C, V208L, T219I, V221I, V305A
How it was run: as §1

UniProt Q7TRB8 = molecular target: UniProt Q7TRB8
Chain of UniProt Q7TRB8 (Q7TRB8 as listed by the source): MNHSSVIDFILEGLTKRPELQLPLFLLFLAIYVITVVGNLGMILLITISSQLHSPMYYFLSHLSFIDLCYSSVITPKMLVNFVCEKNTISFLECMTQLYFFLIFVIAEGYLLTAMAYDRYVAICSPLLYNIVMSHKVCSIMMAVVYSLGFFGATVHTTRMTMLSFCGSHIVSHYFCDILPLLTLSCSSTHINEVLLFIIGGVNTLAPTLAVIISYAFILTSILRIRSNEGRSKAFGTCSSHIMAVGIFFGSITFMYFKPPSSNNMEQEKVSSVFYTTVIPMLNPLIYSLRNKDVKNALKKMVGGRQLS
How it was run: as §1

UniProt Q7TS17 = molecular target: UniProt Q7TS17
Chain of UniProt Q7TS17 (Q7TS17 as listed by the source): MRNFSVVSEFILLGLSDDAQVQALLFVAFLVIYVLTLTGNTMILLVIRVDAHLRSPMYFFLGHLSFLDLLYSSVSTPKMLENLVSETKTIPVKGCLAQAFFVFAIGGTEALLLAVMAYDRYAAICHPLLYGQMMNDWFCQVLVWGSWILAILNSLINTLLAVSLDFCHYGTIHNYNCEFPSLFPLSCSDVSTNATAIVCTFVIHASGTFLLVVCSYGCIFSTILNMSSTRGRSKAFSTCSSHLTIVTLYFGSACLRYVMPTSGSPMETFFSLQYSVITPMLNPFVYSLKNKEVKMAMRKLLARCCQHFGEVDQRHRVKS
How it was run: as §1

UniProt Q7TS37 = molecular target: UniProt Q7TS37
Chain of UniProt Q7TS37 (Q7TS37 as listed by the source): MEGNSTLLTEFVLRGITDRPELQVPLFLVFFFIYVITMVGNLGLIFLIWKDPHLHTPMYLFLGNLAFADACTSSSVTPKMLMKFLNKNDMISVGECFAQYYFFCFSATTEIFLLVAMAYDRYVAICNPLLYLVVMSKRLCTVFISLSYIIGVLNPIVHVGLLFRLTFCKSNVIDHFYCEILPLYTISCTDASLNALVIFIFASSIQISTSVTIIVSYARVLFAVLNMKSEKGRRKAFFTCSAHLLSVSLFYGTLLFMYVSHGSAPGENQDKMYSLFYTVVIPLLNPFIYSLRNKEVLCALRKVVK
How it was run: as §1

UniProt Q7TS40 = molecular target: UniProt Q7TS40
Chain of UniProt Q7TS40 (Q7TS40 as listed by the source): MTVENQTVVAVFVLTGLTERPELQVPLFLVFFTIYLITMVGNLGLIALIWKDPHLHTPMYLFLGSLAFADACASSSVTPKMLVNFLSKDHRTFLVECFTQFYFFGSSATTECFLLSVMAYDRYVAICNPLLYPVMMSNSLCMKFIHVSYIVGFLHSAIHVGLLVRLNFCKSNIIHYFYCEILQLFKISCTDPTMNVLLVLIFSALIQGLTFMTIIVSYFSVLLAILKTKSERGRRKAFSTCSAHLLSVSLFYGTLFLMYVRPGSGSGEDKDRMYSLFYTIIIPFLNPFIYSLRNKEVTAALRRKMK
How it was run: as §1

Measured: odorant receptor agonist call

CCCC(=O)C(C)=O
active: UniProt Q8VF05
inactive: UniProt Q7TR71 | UniProt Q7TR79 | UniProt Q7TRA3 | UniProt Q7TRE4 | UniProt Q7TRW1 | UniProt Q7TRX0 | UniProt Q8VEU7

COc1cc(C(=O)O)ccc1O
inactive: UniProt Q7TR71 | UniProt Q7TR79 | UniProt Q7TRA3 | UniProt Q7TRE4 | UniProt Q7TRW1 | UniProt Q7TRX0 | UniProt Q8VEU7 | UniProt Q8VF05

O=C1CCOc2ccccc21
active: UniProt Q7TR71 | UniProt Q7TR75 | UniProt Q7TRA3 | UniProt Q7TS17 | UniProt Q7TS37 | UniProt Q8VF05
inactive: all other assays above

CCCCC(C)=O
inactive: UniProt Q7TR71 | UniProt Q7TR79 | UniProt Q7TRA3 | UniProt Q7TRE4 | UniProt Q7TRW1 | UniProt Q7TRX0 | UniProt Q8VEU7
active: UniProt Q8VF05

CCC(=O)C(=O)CC
active: UniProt Q8VF05
inactive: UniProt Q7TR71 | UniProt Q7TR79 | UniProt Q7TRA3 | UniProt Q7TRE4 | UniProt Q7TRW1 | UniProt Q7TRX0 | UniProt Q8VEU7

CCCCCOC(=O)CCCCC
inactive: UniProt Q7TR71 | UniProt Q7TR79 | UniProt Q7TRA3 | UniProt Q7TRE4 | UniProt Q7TRW1 | UniProt Q7TRX0 | UniProt Q8VEU7 | UniProt Q8VF05

C=C(C)C1CCC(C)C(=O)C1 (stereo not drawn)
inactive: UniProt Q7TR71 | UniProt Q7TR79 | UniProt Q7TRA3 | UniProt Q7TRE4 | UniProt Q7TRW1 | UniProt Q7TRX0 | UniProt Q8VEU7
active: UniProt Q8VF05
